Source: ChEMBL document CHEMBL3045352, “Papyracillic acid, a phytotoxic 1,6-dioxaspiro[4,4]nonene produced by Ascochyta agropyrina Var. nana, a potential mycoherbicide for Elytrigia repens biocontrol” (J Agric Food Chem, 2009)
Active and inactive are the calls of the source. No cut-off for these calls is given here.

Legend:
Assay type in all cases: functional, organism-based
Elymus repens [1] = test: Mycoherbicidal activity against Elymus repens (couch grass) assessed as decrease in length of necrotic lesions at 1 mg/ml by leaf-disk puncture assay
Procedure, shortened: (§1)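 Leaf disk-puncture bioassay on leaves of host and nonhost plants. Compound was applied at 1 mg/mL, and necrosis was read 3 days post-application. Each bioassay was run twice with at least three replicates. Error bars are standard error, and means were compared by Fisher's LSD.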

Xanthomonas campestris [2] = test: Antimicrobial activity against Xanthomonas campestris assessed as zone of lysis at 50 ug/disk
Procedure, shortened: (§2)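 Paper-disk assay against C. tropicalis, X. campestris and B. subtilis. Standard testing used 50 μg per disk. For concentration dependence, doses ran from 1.5 to 100 μg/disk. Each bioassay was run twice with at least three replicates. Means were compared by Fisher's LSD.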

Bacillus subtilis [3] = test: Antimicrobial activity against Bacillus subtilis assessed as zone of lysis at 50 ug/disk; procedure, shortened: as §2
Cirsium arvense [4] = test: Mycoherbicidal activity against Cirsium arvense (Canada thistle) assessed as decrease in length of necrotic lesions at 1 mg/ml by leaf-disk puncture assay; procedure, shortened: as §1
Candida tropicalis [5] = test: Antimicrobial activity against Candida tropicalis assessed as growth inhibition at 50 ug/disk; procedure, shortened: as §2
Trifolium pratense = test: Mycoherbicidal activity against Trifolium pratense (red clover) assessed as decrease in length of necrotic lesions at 1 mg/ml by leaf-disk puncture assay; procedure, shortened: as §1
Bacillus subtilis [6] = test: Antimicrobial activity against Bacillus subtilis assessed as zone of lysis at 6.25 ug/disk; procedure, shortened: as §2
Phleum pratense = test: Mycoherbicidal activity against Phleum pratense (timothy grass) assessed as decrease in length of necrotic lesions at 1 mg/ml by leaf-disk puncture assay; procedure, shortened: as §1
Sonchus arvensis = test: Mycoherbicidal activity against Sonchus arvensis (field sow-thistle) assessed as decrease in length of necrotic lesions at 1 mg/ml by leaf-disk puncture assay; procedure, shortened: as §1
Cannabis sativa = test: Mycoherbicidal activity against Cannabis sativa (hemp) assessed as decrease in length of necrotic lesions at 1 mg/ml by leaf disk puncture assay; procedure, shortened: as §1
Chenopodium album = test: Mycoherbicidal activity against Chenopodium album assessed as decrease in length of necrotic lesions at 1 mg/ml by leaf-disk puncture assay; procedure, shortened: as §1
Xanthomonas campestris [7] = test: Antimicrobial activity against Xanthomonas campestris assessed as zone of lysis at 6.25 ug/disk; procedure, shortened: as §2
Elymus repens [8] = test: Mycoherbicidal activity against Elymus repens (couch grass) assessed as decrease in length of necrotic lesions at 0.5 mg/ml by leaf-disk puncture assay
Procedure, shortened: (§3)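 Dose-response leaf disk-puncture on E. repens and C. arvense leaves. Concentrations ran from 0.06 to 2 mg/mL (0.6-20 μg/disk), and necrotic symptoms were scored 2 days post-application. Each bioassay was run twice with at least three replicates. Means were compared by Fisher's LSD.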

Rumex confertus = test: Mycoherbicidal activity against Rumex confertus (Asian dock) assessed as decrease in length of necrotic lesions at 1 mg/ml by leaf-disk puncture assay; procedure, shortened: as §1
Hordeum vulgare = test: Mycoherbicidal activity against Hordeum vulgare (barley) assessed as decrease in length of necrotic lesions at 1 mg/ml by leaf-disk puncture assay; procedure, shortened: as §1
Candida tropicalis [9] = test: Antimicrobial activity against Candida tropicalis assessed as growth inhibition at 6.25 ug/disk; procedure, shortened: as §2
Rosa pendulina = test: Mycoherbicidal activity against Rosa pendulina assessed as decrease in length of necrotic lesions at 1 mg/ml by leaf-disk puncture assay; procedure, shortened: as §1
Cirsium arvense [10] = test: Mycoherbicidal activity against Cirsium arvense (Canada thistle) assessed as decrease in length of necrotic lesions at 0.5 mg/ml by leaf-disk puncture assay; procedure, shortened: as §3
Taraxacum officinale = test: Mycoherbicidal activity against Taraxacum officinale (dandelion) assessed as decrease in length of necrotic lesions at 1 mg/ml by leaf-disk puncture assay; procedure, shortened: as §1

Compound	Activity (Elymus repens [1])	Activity (Xanthomonas campestris [2])	Activity (Bacillus subtilis [3])	Activity (Cirsium arvense [4])	also measured
COC1=CC(=O)O/C1=C(/COC(C)=O)C(C)C(C)=O (stereo unspecified)	Active	Active	Active	–	–
COC1=CC(=O)O/C1=C(\COC(C)=O)C(C)C(C)=O (stereo unspecified)	Active	–	–	Active	–
C=C1[C@H](C)[C@](C)(OC)O[C@]12OC(=O)C=C2OC	Active	Active	Active	Active	growth inhibition (GI) (Candida tropicalis [5]): Active
C=C(C(=O)/C(=C\C(=O)OC)OC)C(C)C(C)=O (stereo unspecified)	–	–	–	Active	–
C=C(C(C)C(C)=O)C1(OC(C)=O)OC(=O)C=C1OC (stereo unspecified)	Active	Active	Active	Active	–
C=C1[C@H](C)[C@](C)(O)O[C@]12OC(=O)C=C2OC	Active	–	–	Active	Activity (Trifolium pratense): Active; Activity (Bacillus subtilis [6]): Active; Activity (Phleum pratense): Active; Activity (Sonchus arvensis): Active; Activity (Cannabis sativa): inactive; Activity (Chenopodium album): Active; Activity (Xanthomonas campestris [7]): Active; Activity (Elymus repens [8]): Active; Activity (Rumex confertus): Active; Activity (Hordeum vulgare): Active; growth inhibition (GI) (Candida tropicalis [9]): Active; Activity (Rosa pendulina): Active; Activity (Cirsium arvense [10]): Active; Activity (Taraxacum officinale): Active
